Experimental data from ChEMBL document CHEMBL1124068, “5-Methyl-2-pyrrolidone analogues of oxotremorine as selective muscarinic agonists” (J Med Chem, 1988).
The source made the active and inactive calls.

What was measured:
Mus musculus [1] = experiment: Muscarinic activity administered intraperitoneally to mice, expressed as salivation; format: functional; conditions: ip
Outline: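 Male Swiss-Webster mice (24-32 g) dosed ip at 20.5 ± 1.0 °C; salivation judged by pressing mouth onto absorbent tissue; threshold dose estimated by up-and-down method.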

Mus musculus [2] = experiment: Central muscarinic activity administered intraperitoneally to mice, expressed as hypothermia; format: functional; conditions: ip
Outline: (§1)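 Rectal temperature (probe ~25 mm) in male Swiss-Webster mice (24-32 g) after ip dosing at 20.5 ± 1.0 °C; six mice per dose, five to six doses, readings every 20 min for 3 h. Maximal fall from pretreatment used; ED50 from logistic fit.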

Mus musculus [3] = experiment: Central muscarinic activity administered intraperitoneally to mice, expressed as analgesia; format: functional; conditions: ip
Outline: (§2)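 Male Swiss-Webster mice (24-32 g), ip, 20.5 ± 1.0 °C; tail-flick test, 15 s cut-off, groups of ten at three to four dose levels. Reaction time above control mean plus 3 SD counted as increased; ED50 by probit analysis.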

Cavia porcellus [4] = organism: Cavia porcellus; experiment: Efficacy relative to that of carbachol; format: functional
[5] = Acute toxicity administered intraperitoneally to mice; format: organism-based; conditions: mouse, in vivo, ip
Cavia porcellus [6] = organism: Cavia porcellus; experiment: Concentration that elicits 50% of its own maximum contractile response in guinea pig ileum; format: functional
Outline: (§3)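 Isolated guinea pig ileum in Tyrode solution (pH 7.4) with 0.3 mM hexamethonium, 37 °C; isotonic contractions at 1 g tension. Cumulative agonist concentration-response curves, concentration raised stepwise by factor 2.15; maxima expressed relative to carbachol.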

Cavia porcellus [7] = organism: Cavia porcellus; experiment: Equilibrium dissociation constant receptor complex, measured in guinea pig ileum; format: functional
Cavia porcellus [8] = organism: Cavia porcellus; experiment: Maximum contractile response relative to that elicited by carbachol was measured in guinea pig ileum; format: functional; outline: as §3
Cavia porcellus [9] = organism: Cavia porcellus; experiment: Equilibrium dissociation constant receptor complex, measured in guinea pig urinary bladder; format: functional
Mus musculus [10] = experiment: Tremorolytic activity administered intraperitoneally to mice; format: functional; conditions: ip
Outline: (§4)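 Antagonists given ip to groups of six or more male Swiss-Webster mice (24-32 g), six untreated controls; 20 min later iv oxotremorine ED50 for grade 2 intermittent spontaneous tremor found by up-and-down method. Dose doubling oxotremorine ED50 derived by linear regression; values are means ± standard errors.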

Cavia porcellus [11] = organism: Cavia porcellus; experiment: Maximum contractile response relative to that elicited by carbachol was measured in guinea pig urinary bladder; format: functional
Outline: (§5)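 Guinea pig bladder strips in Krebs-Henseleit solution (pH 7.4) with 0.3 mM hexamethonium, 37 °C; isotonic recording at 1 g tension; cumulative agonist additions increased by factor 3.16; responses referenced to carbachol.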

Cavia porcellus [12] = organism: Cavia porcellus; experiment: Efficacy relative to that of carbachol (guinea pig urinary bladder); format: functional
Cavia porcellus [13] = organism: Cavia porcellus; experiment: Concentration that elicits 50% of its own maximum contractile response in guinea pig urinary bladder; format: functional; outline: as §5
Mus musculus [14] = experiment: Tremorolytic activity administered intraperitoneally to mice; c = no significant blockade was observed; format: functional, organism-based; outline: as §4
Mus musculus [15] = experiment: Central muscarinic activity administered intraperitoneally to mice, expressed as analgesia; d = no effect was observed; format: functional, organism-based; outline: as §2
Mus musculus [16] = experiment: Central muscarinic activity administered intraperitoneally to mice, expressed as hypothermia; d = no effect was observed; format: functional, organism-based; outline: as §1

O=C1CCCN1CC#CCN1CCCC1 [OXOTREMORINE]
ED50 (Mus musculus [1]): 0.29 µmol/kg | ED50 (Mus musculus [2]): 0.22 µmol/kg | ED50 (Mus musculus [3]): 0.05 µmol/kg

CC(=O)N(C)C(C)C#CCN1CCCC1 (centres undefined)
Relative efficacy (Cavia porcellus [4]): 0.012 | LD50 [5]: 665 µmol/kg | EC50 (Cavia porcellus [6]): 190 nM | Kd (Cavia porcellus [7]): 240 nM | Emax (Cavia porcellus [8]): 82.6 | Kd (Cavia porcellus [9]): 140 nM | ED50 (Mus musculus [10]): 0.63 µmol/kg | ED50 (Mus musculus [1]): 0.65 µmol/kg | ED50 (Mus musculus [2]): 0.75 µmol/kg | Emax (Cavia porcellus [11]): <5 | ED50 (Mus musculus [3]): 0.37 µmol/kg

CC1CCC(=O)N1CC#CCN1CCCC1 (centres undefined)
LD50 [5]: 107 µmol/kg | ED50 (Mus musculus [10]): 0.36 µmol/kg

CC1CCC(=O)N1CC#CCN1CCC1 (centres undefined)
Relative efficacy (Cavia porcellus [4]): 0.02 | LD50 [5]: 192 µmol/kg | EC50 (Cavia porcellus [6]): 230 nM | Relative efficacy (Cavia porcellus [12]): 0.022 | Kd (Cavia porcellus [7]): 520 nM | Emax (Cavia porcellus [8]): 90 | Kd (Cavia porcellus [9]): 580 nM | ED50 (Mus musculus [10]): 4.6 µmol/kg | EC50 (Cavia porcellus [13]): 4600 nM | ED50 (Mus musculus [1]): 1.3 µmol/kg | ED50 (Mus musculus [2]): 4.9 µmol/kg | Emax (Cavia porcellus [11]): 21.4 | ED50 (Mus musculus [3]): 0.71 µmol/kg

CCN(C)CC#CCN1C(=O)CCC1C (centres undefined)
LD50 [5]: 636 µmol/kg | Kd (Cavia porcellus [7]): 1800 nM | Emax (Cavia porcellus [8]): 0 | Kd (Cavia porcellus [9]): 2500 nM | ED50 (Mus musculus [10]): 6.7 µmol/kg | Emax (Cavia porcellus [11]): 0

CC[N+](C)(C)CC#CCN1C(=O)CCC1C.[I-] (centres undefined)
Relative efficacy (Cavia porcellus [4]): 0.0036 | LD50 [5]: 176 µmol/kg | EC50 (Cavia porcellus [6]): 3200 nM | Kd (Cavia porcellus [7]): 4900 nM | Emax (Cavia porcellus [8]): 28.7 | Kd (Cavia porcellus [9]): 3500 nM | Emax (Cavia porcellus [11]): 0 | ED50 (Mus musculus [14]): No significant blockade

CN1[C@@H]2CC[C@H]1C[C@@H](OC(=O)C(CO)c1ccccc1)C2 (some centres undefined) [ATROPINE]
ED50 (Mus musculus [10]): 0.57 µmol/kg

C[N+](C)(C)CCOC(N)=O.[Cl-] [CARBACHOL]
Relative efficacy (Cavia porcellus [4]): 1 | EC50 (Cavia porcellus [6]): 110 nM | Relative efficacy (Cavia porcellus [12]): 1 | Kd (Cavia porcellus [7]): 14100 nM | Emax (Cavia porcellus [8]): 100 | Kd (Cavia porcellus [9]): 17000 nM | EC50 (Cavia porcellus [13]): 900 nM | Emax (Cavia porcellus [11]): 100

CCN(CC)CC#CCN1C(=O)CCC1C (centres undefined)
LD50 [5]: 720 µmol/kg | Kd (Cavia porcellus [7]): 1100 nM | Emax (Cavia porcellus [8]): 0 | Kd (Cavia porcellus [9]): 2100 nM | ED50 (Mus musculus [10]): 5.1 µmol/kg | Emax (Cavia porcellus [11]): 0

CC1CCC(=O)N1CC#CCN(C)C (centres undefined)
Relative efficacy (Cavia porcellus [4]): 0.04 | LD50 [5]: 402 µmol/kg | EC50 (Cavia porcellus [6]): 910 nM | Relative efficacy (Cavia porcellus [12]): 0.064 | Kd (Cavia porcellus [7]): 4300 nM | Emax (Cavia porcellus [8]): 102 | Kd (Cavia porcellus [9]): 11800 nM | ED50 (Mus musculus [10]): 22.8 µmol/kg | EC50 (Cavia porcellus [13]): 15000 nM | ED50 (Mus musculus [1]): 4 µmol/kg | ED50 (Mus musculus [2]): 13.1 µmol/kg | Emax (Cavia porcellus [11]): 58.1 | ED50 (Mus musculus [3]): 1.5 µmol/kg

CC1CCC(=O)N1CC#CC[N+](C)(C)C.[I-] (centres undefined)
Relative efficacy (Cavia porcellus [4]): 0.057 | LD50 [5]: 33.6 µmol/kg | EC50 (Cavia porcellus [6]): 180 nM | Relative efficacy (Cavia porcellus [12]): 0.062 | Kd (Cavia porcellus [7]): 1700 nM | Emax (Cavia porcellus [8]): 100 | Kd (Cavia porcellus [9]): 2800 nM | EC50 (Cavia porcellus [13]): 2000 nM | ED50 (Mus musculus [15]): inactive | ED50 (Mus musculus [1]): 12 µmol/kg | Emax (Cavia porcellus [11]): 71.4 | ED50 (Mus musculus [14]): inactive | ED50 (Mus musculus [16]): inactive
